{
  "source": "ChEMBL document CHEMBL2346664",
  "about": "“Synthesis, characterization and in vitro anticancer evaluation of novel 1,2,4-triazolin-3-one derivatives” (2013)",
  "assay_type_in_all_cases": "functional",
  "key": {"HCT-116": {"tested_on": "HCT-116", "assay": "Growth inhibition of human HCT116 cells assessed as cell growth at 10 '-5 M after 48 hrs by sulforhodamine B assay", "details": "HCT-116, 48 h, read-out: Activity"}, "[1]": {"assay": "Growth inhibition of human Hs 578T cells after 48 hrs by sulforhodamine B assay", "procedure,_shortened": "(§1)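 NCI 60-cell-line five-dose screen. Cells were plated at 5,000–40,000/well by doubling time and grown 24 h at 37 °C, 5% CO2. Time-zero plates were TCA-fixed. Drug from DMSO stock was tested at 0.01, 0.1, 1, 10 and 100 µM final for 48 h continuous exposure. Read-out was SRB at 515 nm. GI50 is the concentration giving 50% reduction in net protein increase versus untreated control.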"}, "[2]": {"assay": "Growth inhibition of human EKVX cells assessed as cell growth at 10 '-5 M after 48 hrs by sulforhodamine B assay", "details": "read-out: Activity"}, "HT-29": {"tested_on": "HT-29", "assay": "Growth inhibition of human HT-29 cells assessed as growth inhibition at 10 uM after 48 hrs by sulforhodamine B assay", "details": "HT-29, 48 h, read-out: GI"}, "UACC-62 [3]": {"tested_on": "UACC-62", "assay": "Growth inhibition of human UACC62 cells assessed as cell growth at 10 '-8 M after 48 hrs by sulforhodamine B assay", "details": "UACC-62, 48 h, read-out: Activity"}, "IGROV-1 [4]": {"tested_on": "IGROV-1", "assay": "Growth inhibition of human IGROV1 cells assessed as cell growth at 10 '-5 M after 48 hrs by sulforhodamine B assay", "details": "IGROV-1, 48 h, read-out: Activity"}, "RPMI-8226": {"tested_on": "RPMI-8226", "assay": "Growth inhibition of human RPMI8226 cells assessed as growth inhibition at 10 uM after 48 hrs by sulforhodamine B assay", "details": "RPMI-8226, 48 h, read-out: GI"}, "PC-3": {"tested_on": "PC-3", "assay": "Growth inhibition of human PC3 cells assessed as growth inhibition at 10 uM after 48 hrs by sulforhodamine B assay", "details": "PC-3, 48 h, read-out: GI"}, "[5]": {"assay": "Growth inhibition of human NCI-ADR-RES cells assessed as growth inhibition at 10 uM after 48 hrs by sulforhodamine B assay", "details": "read-out: GI"}, "HOP-92": {"tested_on": "HOP-92", "assay": "Growth inhibition of human HOP92 cells assessed as cell growth at 10 '-7 M after 48 hrs by sulforhodamine B assay", "details": "HOP-92, 48 h, read-out: Activity"}, "K562": {"tested_on": "K562", "assay": "Growth inhibition of human K562 cells assessed as cell growth at 10 '-8 M after 48 hrs by sulforhodamine B assay", "details": "K562, 48 h, read-out: Activity"}, "M14 [6]": {"tested_on": "M14", "assay": "Growth inhibition of human M14 cells assessed as cell growth at 10 '-8 M after 48 hrs by sulforhodamine B assay", "details": "M14, 48 h, read-out: Activity"}, "Malme-3M": {"tested_on": "Malme-3M", "assay": "Growth inhibition of human MALME-3M cells assessed as cell growth at 10 '-6 M after 48 hrs by sulforhodamine B assay", "details": "read-out: Activity"}, "MDA-MB-231": {"tested_on": "MDA-MB-231", "assay": "Growth inhibition of human MDA-MB-231 cells assessed as cell growth at 10 '-7 M after 48 hrs by sulforhodamine B assay", "details": "MDA-MB-231, 48 h, read-out: Activity"}, "MOLT-4": {"tested_on": "MOLT-4", "assay": "Growth inhibition of human MOLT4 cells after 48 hrs by sulforhodamine B assay", "details": "MOLT-4, 48 h", "procedure,_shortened": "as §1"}, "A498": {"tested_on": "A498", "assay": "Growth inhibition of human A498 cells after 48 hrs by sulforhodamine B assay", "details": "A498, 48 h", "procedure,_shortened": "(§2)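 NCI 60-cell-line five-dose screen at 0.01, 0.1, 1, 10 and 100 µM final. Cells were plated at 5,000–40,000/well and grown 24 h at 37 °C, 5% CO2, then exposed to drug continuously for 48 h. Adherent cells were fixed with cold TCA (10% final) and stained with SRB; absorbance read at 515 nm. GI50 is the concentration where [(Ti-Tz)/(C-Tz)]×100 = 50, with Tz plates fixed at drug addition.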"}, "HCT-15": {"tested_on": "HCT-15", "assay": "Growth inhibition of human HCT15 cells assessed as cell growth at 10 '-4 M after 48 hrs by sulforhodamine B assay", "details": "HCT-15, 48 h, read-out: Activity"}, "COLO 205": {"tested_on": "COLO 205", "assay": "Growth inhibition of human COLO205 cells assessed as cell growth at 10 '-4 M after 48 hrs by sulforhodamine B assay", "details": "COLO 205, 48 h, read-out: Activity", "procedure,_shortened": "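In the same five-dose SRB screen (48 h, 37 °C, 5% CO2), percentage growth was computed at each concentration from time-zero (Tz), control (C) and treated (Ti) absorbances. The formula was [(Ti−Tz)/(C−Tz)]×100 when Ti ≥ Tz, or [(Ti−Tz)/Tz]×100 when Ti < Tz.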"}, "IGROV-1 [7]": {"tested_on": "IGROV-1", "assay": "Growth inhibition of human IGROV1 cells assessed as cell growth at 10 '-7 M after 48 hrs by sulforhodamine B assay", "details": "IGROV-1, 48 h, read-out: Activity"}, "SN12C": {"tested_on": "SN12C", "assay": "Growth inhibition of human SN12C cells after 48 hrs by sulforhodamine B assay"}, "SNB-75": {"tested_on": "SNB-75", "assay": "Growth inhibition of human SNB75 cells assessed as cell growth at 10 '-5 M after 48 hrs by sulforhodamine B assay", "details": "SNB-75, 48 h, read-out: Activity"}, "UACC-62 [8]": {"tested_on": "UACC-62", "assay": "Growth inhibition of human UACC62 cells assessed as cell growth at 10 '-5 M after 48 hrs by sulforhodamine B assay", "details": "UACC-62, 48 h, read-out: Activity"}, "T47D": {"tested_on": "T47D", "assay": "Growth inhibition of human T47D cells assessed as cell growth at 10 '-7 M after 48 hrs by sulforhodamine B assay", "details": "read-out: Activity"}, "[9]": {"assay": "Growth inhibition of human […] cells after 48 hrs by sulforhodamine B assay", "procedure,_shortened": "as §2"}, "SK-MEL-5": {"tested_on": "SK-MEL-5", "assay": "Growth inhibition of human SK-MEL-5 cells after 48 hrs by sulforhodamine B assay", "details": "SK-MEL-5, 48 h"}, "M14 [10]": {"tested_on": "M14", "assay": "Growth inhibition of human M14 cells assessed as growth inhibition at 10 uM after 48 hrs by sulforhodamine B assay", "details": "M14, 48 h, read-out: GI"}, "OVCAR-4": {"tested_on": "OVCAR-4", "assay": "Growth inhibition of human OVCAR4 cells assessed as cell growth at 10 '-8 M after 48 hrs by sulforhodamine B assay", "details": "OVCAR-4, 48 h, read-out: Activity"}, "CAKI-1": {"tested_on": "CAKI-1", "assay": "Growth inhibition of human CAKI-1 cells assessed as cell growth at 10 '-8 M after 48 hrs by sulforhodamine B assay", "details": "CAKI-1, 48 h, read-out: Activity", "procedure,_shortened": "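Percent growth at each of the five concentrations of the 48 h continuous-exposure NCI SRB screen. Drug stocks were in DMSO at 400× the top final concentration and diluted in medium with gentamicin. Growth was calculated as [(Ti-Tz)/(C-Tz)]×100 when Ti ≥ Tz, or [(Ti-Tz)/Tz]×100 when Ti < Tz. Tz plates were fixed at drug addition; untreated wells served as control. Absorbance was read at 515 nm.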"}, "[11]": {"details": "read-out: LD50 (the source's name)"}},
  "data": [
    {"smiles": "Cc1cc(=O)oc2cc(OCCn3c(C)nn(-c4ccc(Cl)cc4)c3=O)ccc12", "values": [
      {"measurement": "growth at 10 µM", "setting": "HCT-116", "value": 21, "unit": "%"},
      {"measurement": "GI50", "setting": "[1]", "value": 2820, "unit": "nM"},
      {"measurement": "TGI", "setting": "[1]", "value": "> 1000", "unit": "nM"},
      {"measurement": "CC50", "setting": "[1]; [11]", "value": "> 1000", "unit": "nM"},
      {"measurement": "growth at 10 µM", "setting": "[2]", "value": 63, "unit": "%"},
      {"measurement": "inhibition of growth at 10 µM", "setting": "HT-29", "value": 99.3, "unit": "%"},
      {"measurement": "growth at 0.01 µM", "setting": "UACC-62 [3]", "value": 97, "unit": "%"},
      {"measurement": "growth at 10 µM", "setting": "IGROV-1 [4]", "value": 61, "unit": "%"},
      {"measurement": "inhibition of growth at 10 µM", "setting": "RPMI-8226", "value": 69, "unit": "%"},
      {"measurement": "inhibition of growth at 10 µM", "setting": "PC-3", "value": 51.5, "unit": "%"},
      {"measurement": "inhibition of growth at 10 µM", "setting": "[5]", "value": 75.3, "unit": "%"},
      {"measurement": "growth at 0.1 µM", "setting": "HOP-92", "value": 83, "unit": "%"},
      {"measurement": "growth at 0.01 µM", "setting": "K562", "value": 107, "unit": "%"},
      {"measurement": "growth at 0.01 µM", "setting": "M14 [6]", "value": 101, "unit": "%"},
      {"measurement": "growth at 1 µM", "setting": "Malme-3M", "value": 82, "unit": "%"},
      {"measurement": "growth at 0.1 µM", "setting": "MDA-MB-231", "value": 88, "unit": "%"},
      {"measurement": "GI50", "setting": "MOLT-4", "value": 4710, "unit": "nM"},
      {"measurement": "TGI", "setting": "MOLT-4", "value": "> 1000", "unit": "nM"},
      {"measurement": "CC50", "setting": "MOLT-4; [11]", "value": "> 1000", "unit": "nM"},
      {"measurement": "GI50", "setting": "A498", "value": 1130, "unit": "nM"},
      {"measurement": "TGI", "setting": "A498", "value": 3190, "unit": "nM"},
      {"measurement": "CC50", "setting": "A498; [11]", "value": "> 1000", "unit": "nM"},
      {"measurement": "growth at 100 µM", "setting": "HCT-15", "value": 25, "unit": "%"},
      {"measurement": "growth at 100 µM", "setting": "COLO 205", "value": -38, "unit": "%"},
      {"measurement": "growth at 0.1 µM", "setting": "IGROV-1 [7]", "value": 112, "unit": "%"},
      {"measurement": "GI50", "setting": "SN12C", "value": 5540, "unit": "nM"},
      {"measurement": "TGI", "setting": "SN12C", "value": "> 1000", "unit": "nM"},
      {"measurement": "CC50", "setting": "SN12C; [11]", "value": "> 1000", "unit": "nM"},
      {"measurement": "growth at 10 µM", "setting": "SNB-75", "value": 5, "unit": "%"},
      {"measurement": "growth at 10 µM", "setting": "UACC-62 [8]", "value": 24, "unit": "%"},
      {"measurement": "growth at 0.1 µM", "setting": "T47D", "value": 99, "unit": "%"},
      {"measurement": "GI50", "setting": "[9]", "value": 5700, "unit": "nM"},
      {"measurement": "TGI", "setting": "[9]", "value": "> 1000", "unit": "nM"},
      {"measurement": "CC50", "setting": "[9]; [11]", "value": "> 1000", "unit": "nM"},
      {"measurement": "GI50", "setting": "SK-MEL-5", "value": 8480, "unit": "nM"},
      {"measurement": "TGI", "setting": "SK-MEL-5", "value": "> 1000", "unit": "nM"},
      {"measurement": "CC50", "setting": "SK-MEL-5; [11]", "value": "> 1000", "unit": "nM"},
      {"measurement": "inhibition of growth at 10 µM", "setting": "M14 [10]", "value": 85.3, "unit": "%"},
      {"measurement": "growth at 0.01 µM", "setting": "OVCAR-4", "value": 100, "unit": "%"},
      {"measurement": "growth at 0.01 µM", "setting": "CAKI-1", "value": 97, "unit": "%"}
    ]}
  ]
}
